Assay outcomes as filed in PubChem BioAssay.
Shown are actives, neighbours in structure and some others; about 1.7% of the full set was active somewhere.
CaV13 FRET inh – Primary screen for inhibitors of IQ motif and Ca2+-dependent inactivation inhibitor domain binding in CACNA1D, Förster resonance energy transfer in living cells, …; HEK cells, CFP/YFP FRET ICDI-IQ, plate reader, 10 min; percent FRET-ratio fall versus neutral wells; inhibition, % at 12.3 µM; AID 743397; actives 0.098% (n = 340,000);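 active = mean replicate inhibition of at least 30% and at least 1% of replicates passing that level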;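 note: 0% = median of the neutral control wells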
F508del corr – correctors of CFTR F508del function in bronchial epithelial cells; actives 0.36% (n = 350,000); CFBE cells, YFP halide quenching; stimulated with forskolin plus potentiator P3; % fluorescence drop versus neutral controls; activity (quench increase), % at 7.58 µM; AID 720511;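 active = mean added fluorescence quench of at least 8% versus neutral control, with both replicates also reaching 8%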;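 note: cells transiently co-express mutant CFTR-F508del with the halide-sensitive YFP; corrector assay measuring rescue of mutant channel to the surface after 24 h compound exposure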
rRNA inh HTS – inhibitors of bacterial rRNA selective over humanized ribosomes; E. coli WT GFP vs humanized-ribosome RFP mutants, fluorescence, 24 h; active compounds read low; DMSO median 0, no signal -100; GFP signal change (wild-type ribosome), % (no concentration beside the values); actives 1.6% (n = 350,000); AID 720706;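 active = significant combined selectivity score with lowered wild-type GFP, culture density cut under 30%, mutant RFP and density less affected; inactive = any of these conditions unmet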
Cneo AK release – causes C. neoformans cell lysis. adenylate kinase release luminescence, 4 h; normalised: neutral wells 0, clomiphene wells 100. lysis activity, % at 15 µM. actives 0.2% (n = 360,000);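 active = mean lysis activity across replicates of at least 80%, whatever share of replicates individually reach that level; inactive = mean lysis activity below 80%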
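Material – log-phase Cryptococcus neoformans yeast cells · Input – 5 × 10^6 yeast cells/mL · Medium – fresh YPD growth medium · Doses – single compound concentration per well · Timing – static 4 h at 37 °C with compound, 1 h detection · Detection – adenylate kinase release luminescence · Read-out – signal increase indicating cell lysis · Control set – Clomiphene as positive lysis control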
* hit, by the source's call; nt = no result given; + = active, no number; ! = not active in a repeat.

SMILES | CaV13 FRET inh | F508del corr | rRNA inh HTS | Cneo AK release
COc1ccc(CC2(CO)COc3ccccc3C2=O)cc1 (stereo not drawn) | -5 | 4 | -28* | nt
CN(CC(=O)Nc1ccccc1Cl)C(=O)COC(=O)c1nc(Cl)c(Cl)c(Cl)c1Cl | -12 | -4 | -18* | 2
CN(C)C(=O)[C@@H]1[C@@H](CO)[C@@H]2Cn3c(ccc(C4=CCCC4)c3=O)[C@H]1N2CC1CCOCC1 | nt | nt | -1 | -1
O=C(O)c1cccc(S(=O)(=O)N(Cc2ccccc2)c2ccc(Cl)cc2)c1 | -3 | -1 | -44* | -1
COc1ccc2c3c(n(C)c2c1)[C@H](CO)N(Cc1cccc(Cl)c1)CC31CCN(C(C)=O)CC1 | nt | 2 | -5 | nt
Cc1ccc(-c2ccc3c(c2)O[C@H](CN(C)C(=O)Nc2ccc(C(F)(F)F)cc2)[C@@H](C)CN([C@@H](C)CO)S3(=O)=O)cc1 | nt | 8.7* | -5 | -2
CC1=C(C(=O)OCc2ccccc2)C(c2ccc(-c3ccccc3)cc2)NC(=O)N1CCCCCC(=O)O (stereo not drawn) | -10 | 2 | -34* | -2
C[C@@H]1CCCCO[C@H](CN(C)S(=O)(=O)c2cn(C)cn2)[C@H](C)CN([C@@H](C)CO)C(=O)c2cc(NC(=O)Nc3ccc(F)cc3)ccc2O1 | nt | 0 | 0 | -3
C[C@@H]1CCCCO[C@@H](CN(C)C(=O)NC2CCCCC2)[C@H](C)CN([C@@H](C)CO)C(=O)c2cc(NS(=O)(=O)c3cn(C)cn3)ccc2O1 | nt | 1 | -1 | 101*
CCCC#Cc1ccc([C@@H]2[C@H]3CN(C(=O)c4cccc(F)c4)CC(=O)N3[C@H]2CO)cc1 | nt | nt | -7 | nt
C[C@@H]1CCCCO[C@H](CN(C)Cc2ccccc2)[C@H](C)CN([C@@H](C)CO)C(=O)c2cc(NS(=O)(=O)c3cccs3)ccc2O1 | nt | -1 | 1 | 86*
CCOC(=O)C1(C(N)=O)OC1(c1ccc(Cl)cc1)c1ccccc1Cl (stereo not drawn) | -5 | 1 | -19* | 1
CN(C)C(=O)[C@H]1[C@H](CO)[C@H]2Cn3c(ccc(-c4ccccc4F)c3=O)[C@@H]1N2C(=O)c1ccccc1 | nt | nt | 1 | -4
CCCNC(=O)N1CC2(CN(C(=O)Nc3cccc(F)c3)C2)c2c(n(C)c3cc(OC)ccc23)[C@H]1CO | nt | -2 | -3 | nt
O=C1CC[C@@H](CN(Cc2ccccc2)Cc2cn[nH]c2-c2cc3ccccc3o2)N1 | 1 | -2 | -24* | -1
Cc1cc(-c2nc3cccnc3s2)ccc1NS(=O)(=O)c1cccs1 | + | 0 | 8 | 1
Cc1ccc(SCc2[nH]nc3c2C(c2ccco2)C(C#N)=C(N)O3)cc1 (stereo not drawn) | -8 | nt | nt | -2
CCCOCc1ccc(O)c2ncccc12 | -5 | -5 | -10 | -4
COC(=O)C1=CN(C)C=C(C(=O)OC)C1c1ccccc1Cl | 36* | nt | nt | 3
Cc1cc(C(=O)Nc2ccc3c(c2)C(=O)N(C)[C@H]2CC[C@@H](CC(=O)NC4CCCC4)O[C@@H]2CO3)no1 | nt | 6 | 0 | 1
Cn1cc(/C=C/C(=O)N2CCCC(C(=O)c3cccc4ccccc34)C2)cn1 (stereo not drawn) | -3 | 2 | 0 | -3
Cc1c(C(=O)N(Cc2ccc(F)cc2)C2CCS(=O)(=O)C2)oc2ccccc12 (stereo not drawn) | -15 | 0 | -23* | -1
COc1ccc(-c2ccccc2C2Cc3nnccc3CN2)cc1 (stereo not drawn) | -4 | -4 | -2 | nt
CCCN(CC(=O)Nc1ccc(Cl)cc1Cl)Cc1cc(=O)n2ccsc2n1 | 4 | 0 | -46* | -3
CCn1c(=O)c([N+](=O)[O-])c(N2CCN(Cc3ccc4c(c3)OCO4)CC2)c2ccccc21 | 4 | -2 | -24* | nt
SMILES | CaV13 FRET inh | F508del corr | rRNA inh HTS | Cneo AK release
CC(C)C(=O)Nc1ccc2c(c1)C(=O)N(C)[C@H]1CC[C@@H](CC(=O)NCc3cccc(F)c3)O[C@@H]1CO2 | nt | 0 | -1 | -5
COc1ccc(CN(C)C[C@@H]2Oc3ccc(NC(=O)C4CC4)cc3C(=O)N([C@H](C)CO)C[C@H]2C)cc1 | nt | 1 | 0 | 106*
CCOC(=O)c1sc(-c2ccc(Cl)cc2Cl)nc1O | -20 | 3 | -29* | nt
O=C(C[C@@H]1C=C[C@H](NS(=O)(=O)c2ccccc2)[C@H](CO)O1)N1CCN(c2ccccc2)CC1 | nt | -2 | 0 | nt
COc1ccc(CNC(=O)N(C)C[C@@H]2OCc3ccccc3-c3c(n(C)c4ccccc34)C(=O)N([C@@H](C)CO)C[C@@H]2C)cc1 | -5 | 4 | -19*! | nt
COc1cc2c(cc1OC)C(C)N(C(=O)Nc1ccc(F)cc1)CC2 (stereo not drawn) | -4 | 3 | 5 | 0
Cc1noc(NS(=O)(=O)c2ccc(NC(=O)c3cc(S(=O)(=O)N(C)c4ccccc4)ccc3Cl)cc2)c1C | -2 | 2 | -35 | -1
Cc1noc(C)c1S(=O)(=O)Nc1ccc2c(c1)C(=O)N([C@@H](C)CO)C[C@H](C)[C@@H](CN(C)Cc1ccc3c(c1)OCO3)OCCCC[C@@H](C)O2 | nt | 3 | 5 | 101*
COc1cccc(C(=O)c2c[nH]c(C(=O)NCCCN3CCOCC3)c2)c1 | 16 | 15* | 7 | nt
Cc1cc(C(=O)CSc2nnnn2-c2ccc(O)cc2)c(C)n1C | -7 | 2 | -26* | nt
Cc1ccc(N2C(=O)C3C(C(=O)c4ccccc4)=NN(c4ccccc4)C3C2=O)cc1 (stereo not drawn) | -14 | nt | nt | 0
O=C(CN1CCN(c2ccc(O)cc2)CC1)Nc1cc(S(=O)(=O)N2CCCC2)ccc1Cl | 0 | 4 | -21* | nt
CC1(C)Cc2c(sc3ncnc(NNC(=S)NCc4ccccc4)c23)CO1 | -1 | nt | -34* | nt
COc1ccc(S(=O)(=O)Cc2ccc(C(=O)NC(C)C)o2)cc1 | -11 | 2 | 6 | 7
COc1ccc(CN(C)C[C@@H]2Oc3ccc(NC(=O)Cc4ccccc4)cc3C(=O)N([C@@H](C)CO)C[C@H]2C)cc1 | nt | 0 | 3 | -5
COc1ccc(C(=O)/C=C/c2ccc(N(C)C)cc2)c(OC)c1 | -20 | 18* | 6 | -2
CCOc1ccc(NS(=O)(=O)c2cc(NC(=O)CCNC(=O)c3ccco3)ccc2OC)cc1 | -6 | 32* | -3 | -8
C[C@H]1CN([C@@H](C)CO)C(=O)c2cc(NS(C)(=O)=O)ccc2O[C@@H]1CN(C)C(=O)Nc1ccc(C(F)(F)F)cc1 | nt | -3 | 2 | 1
CC(=O)c1ccc(NC(=O)c2ccccc2Sc2ncnc3sc(C)c(C)c23)cc1 | -9 | -2 | -22 | -6
COc1ccc(OC)c(C(=O)Nc2ccc3[nH]ccc3c2)c1 | 5 | 1 | -23* | nt
C[C@@H]1CCCCO[C@@H](CN(C)C(=O)Nc2cccc3ccccc23)[C@@H](C)CN([C@H](C)CO)C(=O)c2cc(NS(=O)(=O)c3cccs3)ccc2O1 | nt | 1 | 2 | -2
CCSc1nnnn1-c1ccccc1 | -5 | nt | 4 | 1
O=C(C/C=N\OCc1ccc([N+](=O)[O-])cc1)Nc1ccc(Cl)cc1 | -7 | nt | -40* | nt
CN(C)C(=O)CN1c2cccc3cccc(c23)S1(=O)=O | -18 | 2 | 11 | -4
Cc1ccccc1CNS(=O)(=O)c1ccccc1[N+](=O)[O-] | -7 | nt | -28* | 4
